Test system: MGC-803
Test: Cytotoxicity against human MGC803 cells after 48 hrs by MTT assay
Type: functional, cell-based
Conditions: MGC-803, 48 h
How it was run: (§1)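 MTT colorimetric assay. Shikonin and 5-fluorouracil served as reference agents. IC₅₀ obtained by linear regression of each compound's concentration–response curve.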

Row | SMILES | IC50 [µM]
1 | COc1cc(C(CC=C(C)C)SC(=O)c2ccc([N+](=O)[O-])cc2)c(OC)c2c1/C(=N/O)C=C/C2=N\O (stereo not given) | 9.3
2 | CCCCCCCSC(CC=C(C)C)c1cc(OC)c2c(c1OC)/C(=N/O)C=C/C2=N\O (stereo not given) | 5.51
3 | COc1cc(C(CC=C(C)C)SC(=O)c2cccc(F)c2)c(OC)c2c1/C(=N/O)C=C/C2=N\O (stereo not given) | 6.47
4 | COc1cc(C(CC=C(C)C)SC(=O)c2ccco2)c(OC)c2c1/C(=N/O)C=C/C2=N\O (stereo not given) | 5.01
5 | CCCCCCCCCCSC(CC=C(C)C)c1cc(OC)c2c(c1OC)/C(=N/O)C=C/C2=N\O (stereo not given) | 19.2
6 | COc1cc(C(CC=C(C)C)SC(=O)c2cccs2)c(OC)c2c1/C(=N/O)C=C/C2=N\O (stereo not given) | 2.75
7 | CCCCCCCCSC(CC=C(C)C)c1cc(OC)c2c(c1OC)/C(=N/O)C=C/C2=N\O (stereo not given) | 2.29
8 | COc1cc(C(CC=C(C)C)SC(=O)c2ccc(F)cc2)c(OC)c2c1/C(=N/O)C=C/C2=N\O (stereo not given) | 1.28
9 | COc1cc(C(CC=C(C)C)SC(=O)c2ccccc2)c(OC)c2c1/C(=N/O)C=C/C2=N\O (stereo not given) | 1.28
10 | CC(C)=CC[C@@H](O)C1=CC(=O)c2c(O)ccc(O)c2C1=O [SHIKONIN] | 1.51

Test system: Bel-7402
Test: Cytotoxicity against human Bel7402 cells after 48 hrs by MTT assay
Type: functional, cell-based
Conditions: Bel-7402, 48 h
How it was run: as §1

Row | SMILES | IC50 [µM]
11 | COc1cc(C(CC=C(C)C)SC(=O)c2ccc([N+](=O)[O-])cc2)c(OC)c2c1/C(=N/O)C=C/C2=N\O (stereo not given) | 12.6
12 | CCCCCCCSC(CC=C(C)C)c1cc(OC)c2c(c1OC)/C(=N/O)C=C/C2=N\O (stereo not given) | 8.15
13 | COc1cc(C(CC=C(C)C)SC(=O)c2cccc(F)c2)c(OC)c2c1/C(=N/O)C=C/C2=N\O (stereo not given) | 8.9
14 | COc1cc(C(CC=C(C)C)SC(=O)c2ccco2)c(OC)c2c1/C(=N/O)C=C/C2=N\O (stereo not given) | 7.3
15 | CCCCCCCCCCSC(CC=C(C)C)c1cc(OC)c2c(c1OC)/C(=N/O)C=C/C2=N\O (stereo not given) | 25.4
16 | COc1cc(C(CC=C(C)C)SC(=O)c2cccs2)c(OC)c2c1/C(=N/O)C=C/C2=N\O (stereo not given) | 3.04
17 | CCCCCCCCSC(CC=C(C)C)c1cc(OC)c2c(c1OC)/C(=N/O)C=C/C2=N\O (stereo not given) | 6.37
18 | COc1cc(C(CC=C(C)C)SC(=O)c2ccc(F)cc2)c(OC)c2c1/C(=N/O)C=C/C2=N\O (stereo not given) | 0.89
19 | COc1cc(C(CC=C(C)C)SC(=O)c2ccccc2)c(OC)c2c1/C(=N/O)C=C/C2=N\O (stereo not given) | 1.2
20 | CC(C)=CC[C@@H](O)C1=CC(=O)c2c(O)ccc(O)c2C1=O [SHIKONIN] | 1.24

Test system: not listed separately
Test: Cytotoxicity against human HSF cells after 48 hrs by MTT assay
Type: cell-based
Conditions: not given
How it was run: as §1

Row | SMILES | IC50 [µM]
21 | COc1cc(C(CC=C(C)C)SC(=O)c2ccc([N+](=O)[O-])cc2)c(OC)c2c1/C(=N/O)C=C/C2=N\O (stereo not given) | > 50
22 | CCCCCCCSC(CC=C(C)C)c1cc(OC)c2c(c1OC)/C(=N/O)C=C/C2=N\O (stereo not given) | > 50
23 | COc1cc(C(CC=C(C)C)SC(=O)c2cccc(F)c2)c(OC)c2c1/C(=N/O)C=C/C2=N\O (stereo not given) | > 50
24 | COc1cc(C(CC=C(C)C)SC(=O)c2ccco2)c(OC)c2c1/C(=N/O)C=C/C2=N\O (stereo not given) | > 50
25 | CCCCCCCCCCSC(CC=C(C)C)c1cc(OC)c2c(c1OC)/C(=N/O)C=C/C2=N\O (stereo not given) | > 50
26 | COc1cc(C(CC=C(C)C)SC(=O)c2cccs2)c(OC)c2c1/C(=N/O)C=C/C2=N\O (stereo not given) | > 50
27 | CCCCCCCCSC(CC=C(C)C)c1cc(OC)c2c(c1OC)/C(=N/O)C=C/C2=N\O (stereo not given) | > 50
28 | COc1cc(C(CC=C(C)C)SC(=O)c2ccc(F)cc2)c(OC)c2c1/C(=N/O)C=C/C2=N\O (stereo not given) | > 50
29 | COc1cc(C(CC=C(C)C)SC(=O)c2ccccc2)c(OC)c2c1/C(=N/O)C=C/C2=N\O (stereo not given) | > 50
30 | CC(C)=CC[C@@H](O)C1=CC(=O)c2c(O)ccc(O)c2C1=O [SHIKONIN] | 1.25

Test system: HCT-15
Test: Cytotoxicity against human HCT15 cells after 48 hrs by MTT assay
Type: functional, cell-based
Conditions: HCT-15, 48 h
How it was run: as §1

Row | SMILES | IC50 [µM]
31 | COc1cc(C(CC=C(C)C)SC(=O)c2ccc([N+](=O)[O-])cc2)c(OC)c2c1/C(=N/O)C=C/C2=N\O (stereo not given) | 5.09
32 | CCCCCCCSC(CC=C(C)C)c1cc(OC)c2c(c1OC)/C(=N/O)C=C/C2=N\O (stereo not given) | 1.97
33 | COc1cc(C(CC=C(C)C)SC(=O)c2cccc(F)c2)c(OC)c2c1/C(=N/O)C=C/C2=N\O (stereo not given) | 2.71
34 | COc1cc(C(CC=C(C)C)SC(=O)c2ccco2)c(OC)c2c1/C(=N/O)C=C/C2=N\O (stereo not given) | 1.98
35 | CCCCCCCCCCSC(CC=C(C)C)c1cc(OC)c2c(c1OC)/C(=N/O)C=C/C2=N\O (stereo not given) | 7.43
36 | COc1cc(C(CC=C(C)C)SC(=O)c2cccs2)c(OC)c2c1/C(=N/O)C=C/C2=N\O (stereo not given) | 1.36
37 | CCCCCCCCSC(CC=C(C)C)c1cc(OC)c2c(c1OC)/C(=N/O)C=C/C2=N\O (stereo not given) | 1.25
38 | COc1cc(C(CC=C(C)C)SC(=O)c2ccc(F)cc2)c(OC)c2c1/C(=N/O)C=C/C2=N\O (stereo not given) | 0.7
39 | COc1cc(C(CC=C(C)C)SC(=O)c2ccccc2)c(OC)c2c1/C(=N/O)C=C/C2=N\O (stereo not given) | 0.63
40 | CC(C)=CC[C@@H](O)C1=CC(=O)c2c(O)ccc(O)c2C1=O [SHIKONIN] | 0.86

Test system: MCF7
Test: Cytotoxicity against human MCF7 cells after 48 hrs by MTT assay
Type: functional, cell-based
Conditions: MCF7, 48 h
How it was run: as §1

Row | SMILES | IC50 [µM]
41 | COc1cc(C(CC=C(C)C)SC(=O)c2ccc([N+](=O)[O-])cc2)c(OC)c2c1/C(=N/O)C=C/C2=N\O (stereo not given) | 44.7
42 | CCCCCCCSC(CC=C(C)C)c1cc(OC)c2c(c1OC)/C(=N/O)C=C/C2=N\O (stereo not given) | 30.6
43 | COc1cc(C(CC=C(C)C)SC(=O)c2cccc(F)c2)c(OC)c2c1/C(=N/O)C=C/C2=N\O (stereo not given) | 38.9
44 | COc1cc(C(CC=C(C)C)SC(=O)c2ccco2)c(OC)c2c1/C(=N/O)C=C/C2=N\O (stereo not given) | 28.3
45 | CCCCCCCCCCSC(CC=C(C)C)c1cc(OC)c2c(c1OC)/C(=N/O)C=C/C2=N\O (stereo not given) | 48.3
46 | COc1cc(C(CC=C(C)C)SC(=O)c2cccs2)c(OC)c2c1/C(=N/O)C=C/C2=N\O (stereo not given) | 23.8
47 | CCCCCCCCSC(CC=C(C)C)c1cc(OC)c2c(c1OC)/C(=N/O)C=C/C2=N\O (stereo not given) | 25.7
48 | COc1cc(C(CC=C(C)C)SC(=O)c2ccc(F)cc2)c(OC)c2c1/C(=N/O)C=C/C2=N\O (stereo not given) | 20.5
49 | COc1cc(C(CC=C(C)C)SC(=O)c2ccccc2)c(OC)c2c1/C(=N/O)C=C/C2=N\O (stereo not given) | 17.4
50 | CC(C)=CC[C@@H](O)C1=CC(=O)c2c(O)ccc(O)c2C1=O [SHIKONIN] | 2.4

From ChEMBL document CHEMBL4138201, “Synthesis and biological evaluation of sulfur-containing shikonin oxime derivatives as potential antineoplastic agents” (Eur J Med Chem, 2018)
